From ChEMBL document CHEMBL4689842, “EUbOPEN Chemogenomics Library wave 1” (2021)

Assays:
Fibroblast = experiment: Multiplex assay against human fibroblast; assay type: toxicity, cell-based
Method in brief: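 Per cents of healthy-nucleus cells form the tubulin, mitochondrial-mass and membrane-permeability phenotype values. Live cells were stained at seeding with Hoechst33342, BioTracker Green Microtubule Cytoskeleton Dye, MitoTracker Red and Annexin V Alexa Fluor 680. After compound addition they were imaged on a CQ1 microscope at 37°C and 5% CO2, and CellPathfinder machine-learning gating split them into Hoechst high-intensity objects or normal cells, normal cells into healthy, pyknosed or fragmented nuclei, and pyknosed cells into mitotic or apoptotic.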

U2OS = experiment: Incucyte cell viability with U2OS; assay type: toxicity, cell-based; details: human, 10 µM, compound concentration 10 uM; also: filed as whole numbers so only -1 and 0 and 1 occur
[1] = 24 h, 10 µM, compound concentration 10 uM, replicate 1
[2] = 24 h, 10 µM, compound concentration 10 uM, replicate 2
[3] = 48 h, 1 µM, compound concentration 1 uM, replicate 1
[4] = 48 h, 1 µM, compound concentration 1 uM, replicate 2
[5] = 48 h, 10 µM, compound concentration 10 uM, replicate 1
[6] = 48 h, 10 µM, compound concentration 10 uM, replicate 2

`Oc1cccc(-c2nc(N3CCOCC3)c3oc4ncccc4c3n2)c1` [PI-103] was tested, and the “Population Apoptotic (%)” value (Fibroblast; [1]) was 66%, the “Population Fragmented Nuclei (%)” value (Fibroblast; [1]) was 32% and the “Population Healthy Nuclei (%)” value (Fibroblast; [1]) was 32%. The “Population Hoechst High Intensity Objects (%)” value (Fibroblast; [1]) was 32%, the “Population Membrane Permeable-Phenotype (%)” value (Fibroblast; [1]) was 37% and the “Population Mitochondria Different-Phenotype (%)” value (Fibroblast; [1]) was 12%. The “Population Mitotic Cells (%)” value (Fibroblast; [1]) was 33%, the “Population Normal (%)” value (Fibroblast; [1]) was 67% and the “Population Pyknosed Nuclei (%)” value (Fibroblast; [1]) was 36%. The “Population Tubulin-Different-Phenotype (%)” value (Fibroblast; [1]) was 70%, the “Total Cell Count” value (Fibroblast; [1]) was 111 and the “Population Apoptotic (%)” value (Fibroblast; [2]) was 50%. For the same molecule, the “Population Fragmented Nuclei (%)” value (Fibroblast; [2]) was 28%, the “Population Healthy Nuclei (%)” value (Fibroblast; [2]) was 24% and the “Population Hoechst High Intensity Objects (%)” value (Fibroblast; [2]) was 4%. The “Population Membrane Permeable-Phenotype (%)” value (Fibroblast; [2]) was 44%, the “Population Mitochondria Different-Phenotype (%)” value (Fibroblast; [2]) was 75% and the “Population Mitotic Cells (%)” value (Fibroblast; [2]) was 49%. The “Population Normal (%)” value (Fibroblast; [2]) was 95%, the “Population Pyknosed Nuclei (%)” value (Fibroblast; [2]) was 47% and the “Population Tubulin-Different-Phenotype (%)” value (Fibroblast; [2]) was 89%. The “Total Cell Count” value (Fibroblast; [2]) was 80, the “Population Apoptotic (%)” value (Fibroblast; [3]) was 33% and the “Population Fragmented Nuclei (%)” value (Fibroblast; [3]) was 33%. The “Population Healthy Nuclei (%)” value (Fibroblast; [3]) was 53%, the “Population Membrane Permeable-Phenotype (%)” value (Fibroblast; [3]) was 20% and the “Population Mitochondria Different-Phenotype (%)” value (Fibroblast; [3]) was 5%. The “Population Mitotic Cells (%)” value (Fibroblast; [3]) was 66%, the “Population Pyknosed Nuclei (%)” value (Fibroblast; [3]) was 12% and the “Population Tubulin-Different-Phenotype (%)” value (Fibroblast; [3]) was 22%. The “Total Cell Count” value (Fibroblast; [3]) was 163, the “Population Apoptotic (%)” value (Fibroblast; [4]) was 60% and the “Population Fragmented Nuclei (%)” value (Fibroblast; [4]) was 32%. For the same molecule, the “Population Healthy Nuclei (%)” value (Fibroblast; [4]) was 62%, the “Population Hoechst High Intensity Objects (%)” value (Fibroblast; [4]) was 14% and the “Population Membrane Permeable-Phenotype (%)” value (Fibroblast; [4]) was 34%. For the same molecule, the “Population Mitochondria Different-Phenotype (%)” value (Fibroblast; [4]) was 8%, the “Population Mitotic Cells (%)” value (Fibroblast; [4]) was 40% and the “Population Normal (%)” value (Fibroblast; [4]) was 85%. The “Population Pyknosed Nuclei (%)” value (Fibroblast; [4]) was 4%, the “Population Tubulin-Different-Phenotype (%)” value (Fibroblast; [4]) was 47% and the “Total Cell Count” value (Fibroblast; [4]) was 129. For the same molecule, the “Population Apoptotic (%)” value (Fibroblast; [5]) was 46%, the “Population Fragmented Nuclei (%)” value (Fibroblast; [5]) was 35% and the “Population Healthy Nuclei (%)” value (Fibroblast; [5]) was 43%. The “Population Hoechst High Intensity Objects (%)” value (Fibroblast; [5]) was 33%, the “Population Membrane Permeable-Phenotype (%)” value (Fibroblast; [5]) was 34% and the “Population Mitochondria Different-Phenotype (%)” value (Fibroblast; [5]) was 12%. The “Population Mitotic Cells (%)” value (Fibroblast; [5]) was 53%, the “Population Normal (%)” value (Fibroblast; [5]) was 66% and the “Population Pyknosed Nuclei (%)” value (Fibroblast; [5]) was 20%. For the same molecule, the “Population Tubulin-Different-Phenotype (%)” value (Fibroblast; [5]) was 68%, the “Total Cell Count” value (Fibroblast; [5]) was 110 and the “Population Apoptotic (%)” value (Fibroblast; [6]) was 78%. For the same molecule, the “Population Fragmented Nuclei (%)” value (Fibroblast; [6]) was 36%, the “Population Healthy Nuclei (%)” value (Fibroblast; [6]) was 42% and the “Population Hoechst High Intensity Objects (%)” value (Fibroblast; [6]) was 40%. The “Population Membrane Permeable-Phenotype (%)” value (Fibroblast; [6]) was 20%, the “Population Mitochondria Different-Phenotype (%)” value (Fibroblast; [6]) was 24% and the “Population Mitotic Cells (%)” value (Fibroblast; [6]) was 21%. For the same molecule, the “Population Normal (%)” value (Fibroblast; [6]) was 59%, the “Population Tubulin-Different-Phenotype (%)” value (Fibroblast; [6]) was 58% and the “Total Cell Count” value (Fibroblast; [6]) was 114. For the same molecule, the “Growth Rate” value (U2OS; 0 h, replicate number 1, timepoint 0 hours) was 0, the “Growth Rate” value (U2OS; 6 h, replicate number 1, timepoint 6 hours) was 1 and the “Growth Rate” value (U2OS; 12 h, replicate number 1, timepoint 12 hours) was 1. The “Growth Rate” value (U2OS; 18 h, replicate number 1, timepoint 18 hours) was 0, the “Growth Rate” value (U2OS; 18 h, replicate number 2, timepoint 18 hours) was 1 and the “Growth Rate” value (U2OS; 24 h, replicate number 1, timepoint 24 hours) was 0. The “Growth Rate” value (U2OS; 24 h, replicate number 2, timepoint 24 hours) was 1.
